This note sets out measurements from ChEMBL document CHEMBL4673248, “Discovery and Characterization of BAY 1214784, an Orally Available Spiroindoline Derivative Acting as a Potent and Selective Antagonist of the Human Gonadotropin-Releasing Hormone Receptor as Proven in a First-In-Human Study in Postmenopausal Women” (J Med Chem, 2020).

For data set [1], the target named is T1, Gonadotropin-releasing hormone receptor (Homo sapiens, UniProt P30968).
T1 sequence (P30968 whole entry): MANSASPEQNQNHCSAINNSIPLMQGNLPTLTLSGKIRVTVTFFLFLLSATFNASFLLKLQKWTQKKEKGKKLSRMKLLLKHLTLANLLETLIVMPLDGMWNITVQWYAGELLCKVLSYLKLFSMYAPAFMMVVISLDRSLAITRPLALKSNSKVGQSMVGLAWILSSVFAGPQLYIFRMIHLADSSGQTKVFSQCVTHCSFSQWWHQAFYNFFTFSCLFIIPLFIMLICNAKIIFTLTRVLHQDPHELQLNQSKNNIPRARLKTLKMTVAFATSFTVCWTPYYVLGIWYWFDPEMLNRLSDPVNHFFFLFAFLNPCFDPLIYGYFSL
In words: Antagonist activity at human GnRH receptor expressed in CHO-K1 cells assessed as inhibition of LHRH-induced response preincubated for 20 mins followed by LHRH addition and measured after 60 mins by TR-FRET assay. Format: cell-based.

Data set [2] has as its target T1, Gonadotropin-releasing hormone receptor. In words: Antagonist activity at human GnRH receptor expressed in CHO-K1 cells assessed as inhibition of buserelin-induced response preincubated for 20 mins followed by buserelin addition and measured after 60 mins by TR-FRET assay. It counts as cell-based. (In general: In TR-FRET formats the signal depends on donor and acceptor labels being close together.)

Data set [3] deals with T2, Gonadotropin-releasing hormone receptor (Rattus norvegicus, UniProt P30969).
T2 sequence (P30969 whole entry): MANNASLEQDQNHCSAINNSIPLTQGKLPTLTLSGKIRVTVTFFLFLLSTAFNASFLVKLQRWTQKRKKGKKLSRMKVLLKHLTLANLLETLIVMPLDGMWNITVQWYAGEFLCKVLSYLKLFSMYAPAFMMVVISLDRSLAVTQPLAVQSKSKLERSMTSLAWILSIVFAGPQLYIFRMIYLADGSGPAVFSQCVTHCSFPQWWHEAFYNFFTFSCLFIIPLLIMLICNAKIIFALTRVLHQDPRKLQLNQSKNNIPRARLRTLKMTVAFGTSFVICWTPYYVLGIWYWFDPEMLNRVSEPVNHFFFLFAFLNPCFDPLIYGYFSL
As to the kind of experiment: Antagonist activity at rat GnRH receptor expressed in CHO-K1 cells assessed as inhibition of LHRH-induced response preincubated for 20 mins followed by LHRH addition and measured after 60 mins by TR-FRET assay. Format: cell-based. Put shortly:
(§1)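 Frozen rat-receptor cells: thawed, seeded overnight in serum-containing Ham's F12, Accutase-harvested, resuspended in serum-free medium with IP1-d2, 1 h at 37 °C. 1.0 × 10^4 cells/well, 20 min compound preincubation at rt, then 1× EC80 LHRH or buserelin in HEPES stimulation buffer pH 7.4 for 60 min at 37 °C. Tb-anti-IP1 lysis (1:38), HTRF read 60 min later.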

Data set [4] deals with T2, Gonadotropin-releasing hormone receptor. In words: Antagonist activity at rat GnRH receptor expressed in CHO-K1 cells assessed as inhibition of buserelin-induced response preincubated for 20 mins followed by buserelin addition and measured after 60 mins by TR-FRET assay. Format: cell-based. Put shortly: as §1
A short description of data set [5]: Lipophilicity, log D of the compound in pH 7.5 MeCN/H2O solution by reversed-phase HPLC analysis. Format: physicochemical. Put shortly:
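Indirect reversed-phase HPLC at pH 7.5, calibrated with n-alkan-2-ones C3–C16. Compounds applied as 0.67 mM DMSO stocks in MeCN/H2O (1:1).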

As for `COc1ccc(S(=O)(=O)N2c3ccc(C(=O)NCc4ccccc4Cl)cc3C(C)(C)C2C)cc1` (racemic), the IC50 (commonly the midpoint of a concentration-inhibition curve) was 365 nM in data set [1], 6620 nM in data set [2], 1420 nM in data set [3] and 4870 nM in data set [4].
Consider `CC(=O)N1CCC2(CC1)c1cc(NC(=O)c3cccc(F)c3)ccc1N(S(=O)(=O)c1ccc(F)cc1)C2C1CC1` (racemic), for which the IC50 was 10 nM in data set [1] and 18 nM in data set [2].
As for `CC(=O)N1CCC2(CC1)c1cc(C(=O)NCc3ccccc3Cl)ccc1N(S(=O)(=O)c1ccc(F)cc1)C2C` (stereo in doubt; form 2), the half-inhibitory concentration (IC50) in data set [1] was determined as 21 nM.
`CC(=O)N1CCC2(CC1)c1cc(C(=O)NC3(c4ccccc4Cl)CC3)ccc1N(S(=O)(=O)c1ccc(F)cc1)C2C1CC1` (racemic): the IC50 in data set [1] was found to be 162 nM; in data set [2], 1050 nM.
As to `CC(=O)N1CCC2(CC1)c1cc(C(=O)NCc3ccc(F)cc3Cl)ccc1N(S(=O)(=O)c1ccc(F)cc1)C2C1CC1` (racemic), the figures for the IC50 in data set [1] and in data set [2] were 38 nM and 77 nM, respectively.
As to `CC1N(S(=O)(=O)c2ccccc2)c2ccc(C(=O)NCc3ccccc3Cl)cc2C1(C)C` (racemic), the IC50 was 3060 nM in data set [1], 1410 nM in data set [2] and 4840 nM in data set [4].
For the compound `O=C(NCc1ncc(C(F)(F)F)cc1Cl)c1ccc2c(c1)C1(CCS(=O)(=O)CC1)C(C1CC1)N2S(=O)(=O)c1ccc(F)cc1` (stereo in doubt), the IC50 in data set [2] worked out at 2430 nM.
As for `COc1ccc(S(=O)(=O)N2c3ccc(C(=O)NCc4ccccc4Cl)cc3C(C)(C)C2C)cc1` (stereo in doubt; form 2), the IC50 in data set [1], in data set [2], in data set [3] and in data set [4] was at least 20000 nM throughout.
Regarding `O=C(Nc1ccc2c(c1)C1(CCSCC1)C(C1CC1)N2S(=O)(=O)c1ccc(F)cc1)c1cccnc1` (racemic), the results for the IC50 in data set [1] and in data set [2] were 48 nM and 132 nM, respectively.
For `CC(=O)N1CCC2(CC1)c1cc(C(=O)NCc3ccccc3Cl)ccc1N(S(=O)(=O)c1ccc(F)cc1)C2C1CC1` (racemic), in that order: 24 nM and 47 nM.
As for `O=C(Nc1ccc2c(c1)C1(CCC(O)(C(F)(F)F)CC1)C(C1CC1)N2S(=O)(=O)c1ccc(F)cc1)c1cccnc1` (stereo not given), the IC50 in data set [1] worked out at 78 nM; in data set [2] it was 228 nM.
The like results for `O=C(Nc1ccc2c(c1)C1(CCS(=O)(=O)CC1)C(C1CC1)N2S(=O)(=O)c1ccc(F)cc1)c1cccnc1` (stereo not given) were, in that order, 20 nM and 45 nM.
Take `O=C(NCc1ncc(C(F)(F)F)cc1F)c1ccc2c(c1)C1(CCS(=O)(=O)CC1)C(C1CC1)N2S(=O)(=O)c1ccc(F)cc1` (racemic): the IC50 is 84 nM in data set [1] and 246 nM in data set [2].
`COc1ccc(S(=O)(=O)N2c3ccc(C(=O)NCc4ccccc4Cl)cc3C3(CCN(C(C)=O)CC3)C2C)cc1` (stereo in doubt; form 1): the IC50 in data set [1], in data set [2] and in data set [3] was at least 20000 nM in each case.
Take `C=CCC1N(S(=O)(=O)c2ccc(F)cc2)c2ccc(C(=O)NCc3ccccc3Cl)cc2C12CCN(C(C)=O)CC2` (racemic): the IC50 in data set [1] is 10 nM; in data set [2] it was 22 nM.
Turning to `CC(=O)N1CCC2(CC1)c1cc(C(=O)NCc3ccccc3Cl)ccc1N(Cc1ccc(F)cc1)C2C` (racemic), the IC50 stood at 12800 nM in data set [1] and 18200 nM in data set [2].
On to `N=S1(=O)CCC2(CC1)c1cc(NC(=O)c3cccnc3)ccc1N(S(=O)(=O)c1ccc(F)cc1)C2C1CC1` (stereo in doubt; form 2), for which the IC50 in data set [1] was 13 nM; in data set [2], 26 nM.
As for `CC(=O)N1CCC2(CC1)c1cc(C(=O)NCc3ccccc3Cl)ccc1N(S(=O)(=O)c1ccc(F)cc1)C2C` (racemic), the IC50 stood at 87 nM in data set [1] and 90 nM in data set [2]. The chromatographic logD (in general, lipophilicity estimated from chromatographic retention) in data set [5] is 3.25.
Consider `CC(=O)N1CCC2(CC1)c1cc(C(=O)NCc3ccccc3)ccc1N(S(=O)(=O)c1ccc(F)cc1)C2C1CC1` (racemic), for which the results for the IC50 in data set [1] and in data set [2] were 208 nM and 553 nM, respectively.
For the compound `CC(=O)N1CCC2(CC1)CN(S(=O)(=O)c1ccc(F)cc1)c1ccc(C(=O)NCc3ccccc3Cl)cc12`, the values for the IC50 in data set [1] and in data set [2] were 420 nM and 1770 nM, respectively.
In the case of `O=C(NCc1ncc(F)cc1Cl)c1ccc2c(c1)C1(CCS(=O)(=O)CC1)C(C1CC1)N2S(=O)(=O)c1ccc(F)cc1` (racemic), the IC50 in data set [1] amounted to 65 nM; in data set [2], 144 nM.
In the case of `O=C(NCc1ccc(C(F)(F)F)cn1)c1ccc2c(c1)C1(CCS(=O)(=O)CC1)C(C1CC1)N2S(=O)(=O)c1ccc(F)cc1` (racemic), the IC50 stood at 159 nM in data set [1] and 415 nM in data set [2].
Regarding `COc1ccc(S(=O)(=O)N2c3ccc(C(=O)NCc4ccccc4Cl)cc3C(C)(C)C2C)cc1` (stereo in doubt; form 1), the IC50 in data set [1] turned out to be 568 nM; in data set [2], 1530 nM; in data set [3], 726 nM; in data set [4], 1110 nM.
As for `CC(=O)N1CCC2(CC1)c1cc(C(=O)NCc3ccccc3Cl)ccc1N(C(=O)c1ccc(F)cc1)C2C` (racemic), the IC50 in data set [1] was 18000 nM; in data set [2], above 20000 nM.
For `CC(=O)N1CCC2(CC1)c1cc(C(=O)NCc3ccccc3Cl)ccc1N(S(=O)(=O)c1ccc(F)cc1)C2C` (stereo in doubt; form 1), in that order: above 20000 nM and above 20000 nM.
On to `CC(=O)N1CCC2(CC1)c1cc(C(=O)NCc3ccccc3Cl)ccc1N(S(=O)(=O)c1ccc(F)cc1)C2CCO` (racemic), for which the figures for the IC50 in data set [1] and in data set [2] were 584 nM and 1150 nM, respectively.
In the case of `CC(=O)N1CCC2(CC1)c1cc(C(=O)NC3(c4ccc(Cl)cc4)CC3)ccc1N(S(=O)(=O)c1ccc(F)cc1)C2C1CC1` (racemic), the figures for the IC50 in data set [1] and in data set [2] were 56 nM and 92 nM, respectively.
Regarding `O=C(NCc1ncc(C(F)(F)F)cc1Cl)c1ccc2c(c1)C1(CCS(=O)(=O)CC1)C(C1CC1)N2S(=O)(=O)c1ccc(F)cc1` (racemic), the IC50 in data set [1] came to 20 nM; in data set [2] it was 44 nM.
With `O=C(Nc1ccc2c(c1)C1(CC[S+]([O-])CC1)C(C1CC1)N2S(=O)(=O)c1ccc(F)cc1)c1cccnc1` (stereo not given), the IC50 in data set [1] came out at 18 nM; in data set [2], 36 nM.
The like results for `O=C(NCc1ccccn1)c1ccc2c(c1)C1(CCS(=O)(=O)CC1)C(C1CC1)N2S(=O)(=O)c1ccc(F)cc1` (racemic) were, in that order, 245 nM and 921 nM.
Take `N=S1(=O)CCC2(CC1)c1cc(NC(=O)c3cccnc3)ccc1N(S(=O)(=O)c1ccc(F)cc1)C2C1CC1` (stereo in doubt; form 1): the IC50 in data set [1] turned out to be 32 nM; in data set [2] it was 58.5 nM.
Regarding `O=C(Nc1ccc2c(c1)C1(CCC(O)CC1)C(C1CC1)N2S(=O)(=O)c1ccc(F)cc1)c1cccnc1` (stereo not given), the values for the IC50 in data set [1] and in data set [2] were 26 nM and 61 nM, respectively.
The like results for `CC(=O)N1CCC2(CC1)c1cc(C(=O)NCc3ccccc3Cl)ccc1N(S(=O)(=O)c1ccccc1)C2C` (racemic) were, in that order, 53 nM and 131 nM.
`CC(=O)N1CCC2(CC1)c1cc(C(=O)NCc3ccccc3Cl)ccc1N(S(C)(=O)=O)C2C` (racemic): the IC50 in data set [1] was 10100 nM; in data set [2], 18100 nM.
The like results for `O=C(NCc1ncccc1Cl)c1ccc2c(c1)C1(CCS(=O)(=O)CC1)C(C1CC1)N2S(=O)(=O)c1ccc(F)cc1` (racemic) were, in that order, 90 nM and 222 nM.
For `CC(=O)N1CCC2(CC1)c1cc(NC(=O)c3cccnc3)ccc1N(S(=O)(=O)c1ccc(F)cc1)C2C1CC1` (racemic), the IC50 was determined as 34 nM in data set [1] and 68 nM in data set [2].
The like results for `CC(=O)N1CCC2(CC1)c1cc(C(=O)NCc3ccccc3Cl)ccc1N(S(=O)(=O)c1cccnc1)C2C` (racemic) were, in that order, 139 nM and 269 nM.
With `CC(=O)N1CCC2(CC1)c1cc(C(=O)NCc3ccccc3Cl)ccc1N(S(=O)(=O)c1ccc(C(F)(F)F)cc1)C2C` (racemic), the results for the half-inhibitory concentration (IC50) in data set [1] and in data set [2] were above 20000 nM and 13800 nM, respectively.
With `CC1N(S(=O)(=O)c2ccc(F)cc2)c2ccc(NC(=O)c3cccnc3)cc2C12CCOCC2` (racemic), the IC50 stood at 53 nM in data set [1] and 140 nM in data set [2].
